Measurements: ChEMBL document CHEMBL1143889, “N-Phenyl and N-phenylalkyl-maleimides acting against Candida spp.: time-to-kill, stability, interaction with maleamic acids” (2008)
Converted amounts (≈) assume the structure as drawn. The source made the active and inactive calls. The rule behind the calls is not given here.

Tests used:
[1] = system: Candida albicans; assay: Antifungal activity against Candida albicans C 130-2000 after 48 hrs by CLSI M27-A2 method; format: functional
Outline: (§1)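 Broth microdilution per CLSI M27-A2 in RPMI-1640, with twofold dilutions giving final 250–0.98 µg/mL. The inoculum was modified to 1–5 × 10⁴ CFU/mL instead of 1–5 × 10³, with ketoconazole and amphotericin B as positive controls. MIC was the lowest concentration giving total growth inhibition, read visually. Strains were grown on Sabouraud-chloramphenicol agar for 24 h at 37 °C.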

[2] = system: Candida albicans; assay: Antifungal activity against Candida albicans C 126-2000 after 48 hrs by CLSI M27-A2 method; format: functional; outline: as §1
[3] = system: Candida albicans; assay: Antifungal activity against Candida albicans ATCC 10231 pre-incubated for 5 days analysed after 24 hrs by CLSI M27-A2 method; format: functional
Outline: (§2)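 Twofold maleimide dilutions (1000–0.98 µg/mL) in complete M27-A2 medium without inoculum were held at 37 °C, with one plate row filled on each of 7 consecutive days to give 0–7 days of pre-incubation. All wells were then inoculated with C. albicans ATCC 10231 at 1–5 × 10⁴ CFU/mL and incubated for 24 h at 37 °C. MIC was read per row, in duplicate.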

[4] = system: Candida albicans; assay: Antifungal activity against Candida albicans ATCC 10231 pre-incubated for 2 days analysed after 24 hrs by CLSI M27-A2 method; format: functional; outline: as §2
[5] = system: Candida albicans; assay: Antifungal activity against Candida albicans ATCC 10231 after 48 hrs by CLSI M27-A2 method; format: functional; conditions: ATCC 10231, 48 h; outline: as §1
[6] = system: Candida albicans; assay: Antifungal activity against Candida albicans C 129-2000 after 48 hrs by CLSI M27-A2 method; format: functional; outline: as §1
[7] = system: Clavispora lusitaniae; assay: Antifungal activity against Candida lusitaniae C 131-2000 after 48 hrs by CLSI M27-A2 method; format: functional; outline: as §1
[8] = system: Candida albicans; assay: Antifungal activity against Candida albicans ATCC 10231 after 24 hrs by CLSI M27-A2 method; format: functional; conditions: ATCC 10231, 24 h; outline: as §1
[9] = system: Candida albicans; assay: Antifungal activity against Candida albicans ATCC 10231 pre-incubated for 1 day analysed after 24 hrs by CLSI M27-A2 method; format: functional; outline: as §2
[10] = system: Candida parapsilosis; assay: Antifungal activity against Candida parapsilosis C 124-2000 after 48 hrs by CLSI M27-A2 method; format: functional; conditions: Lodderomyces parapsilosis; outline: as §1
[11] = system: Kluyveromyces marxianus; assay: Antifungal activity against Candida kefyr C 123-2000 after 48 hrs by CLSI M27-A2 method; format: functional; outline: as §1
[12] = system: Torulaspora delbrueckii; assay: Antifungal activity against Candida coliculosa C 122-2000 after 48 hrs by CLSI M27-A2 method; format: functional; outline: as §1
[13] = system: Candida tropicalis; assay: Antifungal activity against Candida tropicalis C 137-1997 after 48 hrs by CLSI M27-A2 method; format: functional; outline: as §1
[14] = system: Candida albicans; assay: Antifungal activity against Candida albicans ATCC 10231 preincubated for 7 days analysed after 24 hrs by CLSI M27-A2 method; format: functional; outline: as §2
[15] = system: Candida albicans; assay: Antifungal activity against Candida albicans C 127-2000 after 48 hrs by CLSI M27-A2 method; format: functional; outline: as §1
[16] = system: Candida albicans; assay: Antifungal activity against Candida albicans ATCC 10231 within 90 mins by time-to-kill study; format: functional, organism-based
Outline: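 C. albicans ATCC 10231 (2–2.5 × 10⁴ CFU/mL) in 5 mL RPMI-1640 was exposed to 1× MFC of compound at 37 °C with agitation. 10 µL samples taken at 0, 30, 60, 90 and 120 min, and at 4, 8, 12 and 24 h, were plated on drug-free SDA and colonies counted after 24–48 h at 37 °C. Run in duplicate.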

[17] = system: Candida albicans; assay: Antifungal activity against Candida albicans ATCC 10231 pre-incubated for 6 days analysed after 24 hrs by CLSI M27-A2 method; format: functional; outline: as §2
[18] = system: Candida albicans; assay: Antifungal activity against Candida albicans ATCC 10231 pre-incubated for 4 days analysed after 24 hrs by CLSI M27-A2 method; format: functional; outline: as §2
[19] = system: Pichia kudriavzevii; assay: Antifungal activity against Candida krusei C 117-2000 after 48 hrs by CLSI M27-A2 method; format: functional; outline: as §1
[20] = system: Candida albicans; assay: Antifungal activity against Candida albicans C 125-2000 after 48 hrs by CLSI M27-A2 method; format: functional; outline: as §1
[21] = system: Candida albicans; assay: Antifungal activity against Candida albicans C 128-2000 after 48 hrs by CLSI M27-A2 method; format: functional; outline: as §1
[22] = system: Candida albicans; assay: Antifungal activity against Candida albicans ATCC 10231 pre-incubated for 3 days analysed after 24 hrs by CLSI M27-A2 method; format: functional; outline: as §2
[23] = system: Nakaseomyces glabratus; assay: Antifungal activity against Candida glabrata C 115-2000 after 48 hrs by CLSI M27-A2 method; format: functional; outline: as §1

Structure (SMILES)	MFC [1]	MIC [1]	MFC [2]	MIC [2]	MIC [3]	MIC [4]	MFC [5]	MIC [5]	MFC [6]	MIC [6]	MFC [7]	MIC [7]	MIC [8]	MIC [9]	MFC [10]	MIC [10]	MFC [11]	MIC [11]	MFC [12]	MIC [12]	other results
O=C1C=CC(=O)N1CCCCc1ccccc1	3.9 µg/mL (≈ 17 µM)	1.95 µg/mL (≈ 8.5 µM)	1.95 µg/mL (≈ 8.5 µM)	0.97 µg/mL (≈ 4.23 µM)	125 µg/mL (≈ 545 µM)	3.9 µg/mL (≈ 17 µM)	7.8 µg/mL (≈ 34 µM)	3.9 µg/mL (≈ 17 µM)	1.95 µg/mL (≈ 8.5 µM)	0.97 µg/mL (≈ 4.23 µM)	3.9 µg/mL (≈ 17 µM)	3.9 µg/mL (≈ 17 µM)	3.9 µg/mL (≈ 17 µM)	3.9 µg/mL (≈ 17 µM)	7.8 µg/mL (≈ 34 µM)	1.95 µg/mL (≈ 8.5 µM)	7.81 µg/mL (≈ 34.1 µM)	1.95 µg/mL (≈ 8.5 µM)	3.9 µg/mL (≈ 17 µM)	3.9 µg/mL (≈ 17 µM)	MFC [13]: 32.2 µg/mL (≈ 141 µM); MIC [13]: 15.8 µg/mL (≈ 68.7 µM); MIC [14]: 1000 µg/mL (≈ 4360 µM); MFC [15]: 3.9 µg/mL (≈ 17 µM); MIC [15]: 1.95 µg/mL (≈ 8.5 µM); Activity [16]: Active; MIC [17]: 250 µg/mL (≈ 1090 µM); MIC [18]: 31.2 µg/mL (≈ 136 µM); MFC [19]: 15.8 µg/mL (≈ 68.7 µM); MIC [19]: 7.8 µg/mL (≈ 34 µM); MFC [20]: 1.95 µg/mL (≈ 8.5 µM); MIC [20]: 0.97 µg/mL (≈ 4.23 µM); MFC [21]: 1.95 µg/mL (≈ 8.5 µM); MIC [21]: 0.97 µg/mL (≈ 4.23 µM); MIC [22]: 15.8 µg/mL (≈ 68.7 µM); MFC [23]: 3.9 µg/mL (≈ 17 µM); MIC [23]: 1.95 µg/mL (≈ 8.5 µM)
O=C1C=CC(=O)N1Cc1ccccc1	1.95 µg/mL (≈ 10.4 µM)	0.97 µg/mL (≈ 5.18 µM)	3.9 µg/mL (≈ 20.8 µM)	0.97 µg/mL (≈ 5.18 µM)	125 µg/mL (≈ 668 µM)	7.8 µg/mL (≈ 41.7 µM)	7.8 µg/mL (≈ 41.7 µM)	3.9 µg/mL (≈ 20.8 µM)	3.9 µg/mL (≈ 20.8 µM)	1.95 µg/mL (≈ 10.4 µM)	3.9 µg/mL (≈ 20.8 µM)	1.95 µg/mL (≈ 10.4 µM)	3.9 µg/mL (≈ 20.8 µM)	3.9 µg/mL (≈ 20.8 µM)	3.9 µg/mL (≈ 20.8 µM)	1.95 µg/mL (≈ 10.4 µM)	3.9 µg/mL (≈ 20.8 µM)	3.9 µg/mL (≈ 20.8 µM)	7.81 µg/mL (≈ 41.7 µM)	1.95 µg/mL (≈ 10.4 µM)	MFC [13]: 32.2 µg/mL (≈ 172 µM); MIC [13]: 15.8 µg/mL (≈ 84.1 µM); MIC [14]: 500 µg/mL (≈ 2670 µM); MFC [15]: 3.9 µg/mL (≈ 20.8 µM); MIC [15]: 1.95 µg/mL (≈ 10.4 µM); Activity [16]: Active; MIC [17]: 250 µg/mL (≈ 1340 µM); MIC [18]: 15.8 µg/mL (≈ 84.1 µM); MFC [19]: 3.9 µg/mL (≈ 20.8 µM); MIC [19]: 3.9 µg/mL (≈ 20.8 µM); MFC [20]: 1.95 µg/mL (≈ 10.4 µM); MIC [20]: 0.97 µg/mL (≈ 5.18 µM); MFC [21]: 3.9 µg/mL (≈ 20.8 µM); MIC [21]: 1.95 µg/mL (≈ 10.4 µM); MIC [22]: 7.8 µg/mL (≈ 41.7 µM); MFC [23]: 1.95 µg/mL (≈ 10.4 µM); MIC [23]: 1.95 µg/mL (≈ 10.4 µM)
O=C1C=CC(=O)N1c1ccccc1	1.95 µg/mL (≈ 11.3 µM)	0.48 µg/mL (≈ 2.77 µM)	3.9 µg/mL (≈ 22.5 µM)	0.97 µg/mL (≈ 5.6 µM)	62.5 µg/mL (≈ 361 µM)	3.9 µg/mL (≈ 22.5 µM)	7.8 µg/mL (≈ 45 µM)	3.9 µg/mL (≈ 22.5 µM)	1.95 µg/mL (≈ 11.3 µM)	0.48 µg/mL (≈ 2.77 µM)	7.8 µg/mL (≈ 45 µM)	3.9 µg/mL (≈ 22.5 µM)	3.9 µg/mL (≈ 22.5 µM)	3.9 µg/mL (≈ 22.5 µM)	3.9 µg/mL (≈ 22.5 µM)	1.95 µg/mL (≈ 11.3 µM)	3.9 µg/mL (≈ 22.5 µM)	1.95 µg/mL (≈ 11.3 µM)	3.9 µg/mL (≈ 22.5 µM)	1.95 µg/mL (≈ 11.3 µM)	MFC [13]: 15.8 µg/mL (≈ 91 µM); MIC [13]: 7.81 µg/mL (≈ 45.1 µM); MIC [14]: 500 µg/mL (≈ 2890 µM); MFC [15]: 1.95 µg/mL (≈ 11.3 µM); MIC [15]: 0.97 µg/mL (≈ 5.6 µM); Activity [16]: Active; MIC [17]: 125 µg/mL (≈ 722 µM); MIC [18]: 15.8 µg/mL (≈ 91 µM); MFC [19]: 1.95 µg/mL (≈ 11.3 µM); MIC [19]: 1.95 µg/mL (≈ 11.3 µM); MFC [20]: 1.95 µg/mL (≈ 11.3 µM); MIC [20]: 0.48 µg/mL (≈ 2.77 µM); MFC [21]: 3.9 µg/mL (≈ 22.5 µM); MIC [21]: 0.97 µg/mL (≈ 5.6 µM); MIC [22]: 7.8 µg/mL (≈ 45 µM); MFC [23]: 3.9 µg/mL (≈ 22.5 µM); MIC [23]: 1.95 µg/mL (≈ 11.3 µM)
